# Results collected from several papers.
# Protocols differ between the studies behind these lines.
# Cell line: MCF7
# Read-out: cell growth or viability
Compound,technique,time,IC50
NS(=O)(=O)c1ccc(-n2nc(C(=O)NN=Cc3cccnc3)cc2-c2ccccc2)cc1,fluorescence,48 h,34.1 µM
COc1cccc2c1C(=O)c1c(O)c3c(c(O)c1C2=O)C[C@@](O)(C(=O)CO)C[C@@H]3O[C@H]1C[C@H](N)[C@H](O)[C@H](C)O1,MTT,24 h,1.09 µM
CCOC(=O)C(=CNc1ccc(Oc2ccccc2)cc1)C(=O)OCC,MTT,48 h,115 µM
C/C(=N\N=C(/C)c1c(O)c2ccccc2oc1=O)c1c(O)c2ccccc2oc1=O,MTT,48 h,33.6 µM
C[C@H]1[C@H](C)CC[C@]2(C(=O)O)CC[C@]3(C)C(=CC[C@@H]4[C@@]5(C)CC[C@H](O)C(C)(C)[C@@H]5CC[C@]43C)[C@H]12,MTT,24 h,27.3 µM
O=C1CS/C(=N\c2ccccc2O)N1c1nnc(-c2ccc(C(F)(F)F)cc2/N=C2\SCC(=O)N2c2ccccc2O)s1,MTT,,32.4 µM
FC(F)(F)c1ccc(-c2noc(-c3nn(Cc4ccc(Cl)cc4Cl)c4ccccc34)n2)cc1,,48 h,166 µM
COc1cc(N=C2C(=O)N(Cc3ccccc3)c3ccccc32)cc(OC)c1,MTT,48 h,0.56 µM
CC(=O)OC[C@H]1O[C@@H](n2cc(Cn3c(C(C)=O)nc4ccccc43)nn2)[C@H](OC(C)=O)[C@@H](OC(C)=O)[C@H]1OC(C)=O,LDH,48 h,3.79 µM
O=[N+]([O-])c1cc(I)c(O)c(C=NNc2ccccc2)c1,MTT,24 h,7.76 µM
COc1ccc(N(Cc2csc(-c3ccc(C)cc3)n2)C(=O)CCCCCC(=O)NO)cc1,MTT,72 h,3.31 µM
CC(C)c1cccc(C(C)C)c1N=C1C(=O)Nc2ccccc21,MTT,48 h,0.69 µM
CC(C)CNC(=S)N/N=C/c1cccc2cc3ccccc3nc12,MTT,48 h,> 50 µM
Cc1nc2ccc(-c3cccc(F)c3)cc2c(O)c1C(=O)O,MTT,48 h,≥ 100 µM
CC(C)Cc1ccc([C@H](C)C(=O)O)cc1,SRB,72 h,399 µM
O=S(=O)([O-])c1ccc(O)c(C=NNC(=S)Nc2cccc3ccccc23)c1.[Na+],MTT,24 h,> 800 µg/mL
CC(C)c1cccc(C(C)C)c1N=C1C(=O)N(Cc2cccc(Cl)c2)c2ccccc21,MTT,48 h,46.5 µM
O=C(NO)Nc1nc2ccc(Br)cc2c(=O)n1-c1ccccc1,MTT,48 h,29.6 µM
O=C(O)c1nn(Cc2ccc(Cl)cc2Cl)c2ccccc12,,48 h,113 µM
COc1cccc(Nc2nc(-c3ccncc3)nc3c2CNCC3)c1,MTT,,30.1 µM
COc1cccc2c1C(=O)c1c(O)c3c(c(O)c1C2=O)C[C@@](O)(C(=O)CO)C[C@@H]3O[C@H]1C[C@H](N)[C@H](O)[C@H](C)O1,MTT,48 h,5.17 µM
C(=N\Nc1cc(N/N=C/c2ccc3ccccc3n2)nc(-c2ccccc2)n1)/c1ccc2ccccc2n1,MTT,48 h,7.05 µM
